Experimental findings from ChEMBL document CHEMBL4138319, “Discovery, Synthesis, Pharmacological Profiling, and Biological Characterization of Brintonamides A-E, Novel Dual Protease and GPCR Modulators from a Marine Cyanobacterium” (J Med Chem, 2018) are described below.

Usually inhibition stands for the change of the read-out against control, counted positive when it falls. The term IC50 denotes the concentration that inhibits the measured activity by half. One may read the EC50 as the concentration at which the effect is half-maximal.

The source made the active and inactive calls. No cut-off for these calls is given here. Square brackets hold non-standard residues; d marks the D form. Peptide text beside a SMILES is read from it. * marks the point of attachment. X1 = CC[C@H](C)[C@@H](OC(=O)/C=C/c1ccccc1)C(=O)*; dNMeF = CN[C@H](Cc1ccccc1)C(=O)O; NMeL = CN[C@@H](CC(C)C)C(=O)O

In experiment [1] the target is T1, Somatostatin receptor type 3 (Homo sapiens, UniProt P32745). Nature of the experiment: Antagonist activity at human SSTR3 expressed in HEK293 cells assessed as [Tyr1]-somatostatin 14-induced beta-arrestin recruitment at 10 uM pre-incubated for 30 mins before [Tyr1]-somatostatin 14 stimulation for 90 or 180 mins by chemiluminescence method. In kind it is functional, cell-based. Set-up: scale not given: the % may be the effect or the level left. In general terms: Arrestin recruitment assays detect the binding of arrestin to an activated receptor.

The target of experiment [2] is T2, Kallikrein-7 (Homo sapiens, UniProt P49862). Description: Inhibition of recombinant human kallikrein 7 assessed as decrease in cleavage of desmoglein-2 at 10 uM after 30 mins or 2 hrs by silver staining based SDS-PAGE analysis.
Another experiment has as its system MDA-MB-468. Nature of the experiment: Antimigratory activity against human MDA-MB-468 cells at 0.1 to 10 uM after 48 hrs. In kind it is functional, cell-based. The procedure, abridged:
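Transwell migration through an 8 μm pore membrane. 5000 MDA-MB-468 cells in DMEM with 10% FBS are treated with graded compound concentrations or solvent on both sides for 48 h at 37 °C. Migrated cells are stained with crystal violet and counted. Run in triplicate.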

In experiment [3] the target is T3, Atypical chemokine receptor 3 (Homo sapiens, UniProt P25106). Description: Agonist activity at human CXCR7 expressed in CHOK1 cells assessed as induction of beta-arrestin recruitment at 10 uM by chemiluminescence method. In kind it is functional, cell-based.
The next experiment deals with T4, Oxytocin receptor (Homo sapiens, UniProt P30559).
T4 sequence (P30559 whole entry): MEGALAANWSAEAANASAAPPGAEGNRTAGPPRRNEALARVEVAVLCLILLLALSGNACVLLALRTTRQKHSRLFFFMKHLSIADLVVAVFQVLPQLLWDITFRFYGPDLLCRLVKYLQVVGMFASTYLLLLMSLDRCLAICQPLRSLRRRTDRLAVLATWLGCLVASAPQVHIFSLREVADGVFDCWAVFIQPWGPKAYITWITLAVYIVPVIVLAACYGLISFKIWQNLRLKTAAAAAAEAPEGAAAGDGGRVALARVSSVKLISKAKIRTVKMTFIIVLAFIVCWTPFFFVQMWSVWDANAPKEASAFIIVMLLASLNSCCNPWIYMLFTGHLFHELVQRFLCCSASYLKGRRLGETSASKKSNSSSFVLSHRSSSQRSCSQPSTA
Description: Antagonist activity at human OXTR expressed in CHOK1 cells assessed as oxytocin-induced beta-arrestin recruitment pre-incubated for 30 mins before oxytocin stimulation for 90 or 180 mins by chemiluminescence method. In kind it is functional, cell-based. The procedure, abridged: (§1)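 PathHunter β-arrestin complementation assay, antagonist mode. Cells co-express ProLink-tagged GPCR and enzyme-acceptor-tagged β-arrestin and are pre-incubated with sample for 30 min at 37 °C or room temperature. Dose-response: 10 points, 3-fold dilutions from 20 μM, in duplicate.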

Experiment [4] concerns the target T2, Kallikrein-7. Description: Mixed type inhibition of kallikrein 7 (unknown origin) using fluorescently labeled peptide substrate by fluorescence assay based Michaelis-Menten kinetic plot analysis.
Experiment [5] deals with T5, C-C chemokine receptor type 10 (Homo sapiens) (UniProt P46092).
T5 sequence (whole entry): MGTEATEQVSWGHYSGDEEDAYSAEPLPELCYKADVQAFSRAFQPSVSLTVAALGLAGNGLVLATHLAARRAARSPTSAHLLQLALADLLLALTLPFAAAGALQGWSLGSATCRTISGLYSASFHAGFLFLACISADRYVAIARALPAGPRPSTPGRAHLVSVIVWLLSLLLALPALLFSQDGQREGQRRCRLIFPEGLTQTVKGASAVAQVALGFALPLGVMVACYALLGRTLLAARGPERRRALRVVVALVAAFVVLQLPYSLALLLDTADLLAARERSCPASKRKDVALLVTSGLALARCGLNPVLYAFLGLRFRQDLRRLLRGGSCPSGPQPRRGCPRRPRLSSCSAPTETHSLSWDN
Nature of the experiment: Antagonist activity at CCR10 in human MDA-MB-231 cells assessed as inhibition of CCL27-induced proliferation preincubated for 2 hrs followed by CCL27 addition measured after 48 hrs by MTT assay. In kind it is functional, cell-based. In a few lines: (§2)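 MDA-MB-231 cells are seeded at 10,000/well in serum-free DMEM for 24 h, then pretreated with compound for 2 h. CCL27 is added at 1 μg/mL final for 48 h. Viability is measured by MTT and compared with solvent control, mean ± SD, n = 3.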

In experiment [6] the target is T3, Atypical chemokine receptor 3. Nature of the experiment: Agonist activity at human CXCR7 expressed in CHOK1 cells assessed as induction of beta-arrestin recruitment by chemiluminescence method. The experiment is classed as functional, cell-based. The procedure, abridged: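 PathHunter β-arrestin enzyme-fragment complementation assay in cells stably co-expressing ProLink-tagged GPCR and enzyme-acceptor-tagged β-arrestin. Sample is added to cells and incubated 90 or 180 min at 37 °C or room temperature, with 1% final vehicle. Detection reagent is added for 1 h at room temperature and chemiluminescence is read. % activity is taken relative to vehicle and maximal control ligand. Dose-response: 10 points, 3-fold dilutions from 20 μM, in duplicate.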

Experiment [7] concerns the target T2, Kallikrein-7. Description: Inhibition of recombinant human kallikrein 7 assessed as decrease in cleavage of E-cadherin at 10 uM after 30 mins or 2 hrs by silver staining based SDS-PAGE analysis.
Experiment [8] concerns the target T2, Kallikrein-7. Nature of the experiment: Inhibition of kallikrein 7 (unknown origin) using fluorescently labeled peptide substrate by fluorescence assay. The procedure, abridged:
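KLK7 follow-up: 10-dose titrations, 3-fold serial dilution from 100 μM, in duplicate, with gabexate mesylate as positive control. Fluorescence from the labeled peptide substrate is monitored over time, and the initial linear slope (signal/min) is used to derive IC50.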

Experiment [9] concerns MDA-MB-231. Nature of the experiment: Antimigratory activity against human MDA-MB-231 cells at 10 uM after 48 hrs by transwell migration assay relative to control. In kind it is functional.
In experiment [10] the target is T3, Atypical chemokine receptor 3. Nature of the experiment: Agonist activity at human CXCR7 expressed in CHOK1 cells assessed as induction of beta-arrestin recruitment at 20 uM by chemiluminescence method. In kind it is functional, cell-based.
Experiment [11] concerns the target T5, C-C chemokine receptor type 10 (Homo sapiens). Description: Antagonist activity at CCR10 in human MDA-MB-231 cells assessed as inhibition of CCL27-induced proliferation up to 10 uM preincubated for 2 hrs followed by CCL27 addition measured after 48 hrs by MTT assay. The experiment is classed as functional, cell-based. The procedure, abridged:
as §2

Experiment [12] relates to MDA-MB-231. Nature of the experiment: Antiproliferative activity against siCCR10 knockdown human MDA-MB-231 cells after 48 hrs by MTT assay. In kind it is functional. In a few lines:
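MDA-MB-231 cells are incubated with 50 nM CCR10 siRNA, which gives 60% knockdown confirmed by RT-qPCR. Proliferation is compared with negative-control siRNA, mean ± SD, n = 3.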
(In general: Tetrazolium assays rely on reduction of a dye to a coloured formazan, in cell work by metabolically active cells.)

The target of another experiment is T6, Caspase-14 (Homo sapiens, UniProt P31944).
T6 sequence (P31944 whole entry): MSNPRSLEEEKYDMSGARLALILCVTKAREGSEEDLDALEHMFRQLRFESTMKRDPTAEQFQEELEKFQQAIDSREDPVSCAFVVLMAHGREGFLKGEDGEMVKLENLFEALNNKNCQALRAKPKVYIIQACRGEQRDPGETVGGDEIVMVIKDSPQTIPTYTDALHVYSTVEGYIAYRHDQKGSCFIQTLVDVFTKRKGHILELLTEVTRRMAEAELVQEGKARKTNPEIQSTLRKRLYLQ
Description: Inhibition of human caspase 14 using Ac-WEHD-AMC fluorogenic peptide as substrate by fluorescence assay. The procedure, abridged: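 Activity followed as a time course of rising fluorescence from a fluorescently labelled peptide substrate. The initial linear slope (signal/min) was used.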

The target of experiment [13] is T1, Somatostatin receptor type 3. Description: Antagonist activity at human SSTR3 expressed in HEK293 cells assessed as [Tyr1]-somatostatin 14-induced beta-arrestin recruitment pre-incubated for 30 mins before [Tyr1]-somatostatin 14 stimulation for 90 or 180 mins by chemiluminescence method. The experiment is classed as functional, cell-based. The procedure, abridged: as §1

T3 sequence (P25106 whole entry): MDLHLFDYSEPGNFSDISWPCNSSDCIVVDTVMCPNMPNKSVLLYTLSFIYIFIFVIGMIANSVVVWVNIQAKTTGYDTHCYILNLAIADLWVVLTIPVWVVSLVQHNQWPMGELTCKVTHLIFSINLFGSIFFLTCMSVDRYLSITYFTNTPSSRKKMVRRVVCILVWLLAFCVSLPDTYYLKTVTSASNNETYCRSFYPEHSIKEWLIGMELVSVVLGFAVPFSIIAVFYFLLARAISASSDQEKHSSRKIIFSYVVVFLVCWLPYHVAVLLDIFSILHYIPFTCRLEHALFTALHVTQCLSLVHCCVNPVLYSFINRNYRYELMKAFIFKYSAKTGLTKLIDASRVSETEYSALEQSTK
T2 sequence (P49862 30-253 limits assumed): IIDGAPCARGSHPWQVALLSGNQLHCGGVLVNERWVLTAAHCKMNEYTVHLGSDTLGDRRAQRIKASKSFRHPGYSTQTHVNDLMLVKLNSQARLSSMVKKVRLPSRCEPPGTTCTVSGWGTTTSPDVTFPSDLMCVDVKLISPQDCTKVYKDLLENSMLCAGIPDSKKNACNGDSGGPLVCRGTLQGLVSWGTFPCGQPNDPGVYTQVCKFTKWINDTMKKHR
T1 sequence (P32745 whole entry): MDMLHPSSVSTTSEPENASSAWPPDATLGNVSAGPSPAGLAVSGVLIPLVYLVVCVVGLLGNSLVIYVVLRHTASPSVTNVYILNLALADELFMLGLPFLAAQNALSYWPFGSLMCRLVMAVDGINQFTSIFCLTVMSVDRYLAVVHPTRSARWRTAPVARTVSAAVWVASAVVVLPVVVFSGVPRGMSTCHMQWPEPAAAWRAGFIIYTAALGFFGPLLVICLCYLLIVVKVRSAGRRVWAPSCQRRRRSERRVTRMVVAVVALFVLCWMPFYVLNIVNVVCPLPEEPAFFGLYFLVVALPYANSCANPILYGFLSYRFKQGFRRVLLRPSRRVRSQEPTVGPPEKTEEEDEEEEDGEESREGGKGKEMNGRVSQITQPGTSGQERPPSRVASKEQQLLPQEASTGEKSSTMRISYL

Turning to `CC[C@H](C)[C@@H](OC(=O)/C=C/c1ccccc1)C(=O)N1CCC[C@H]1C(=O)NCC(=O)N(C)[C@@H](CC(C)C)C(=O)N[C@@H](C)C(=O)N(C)[C@H](Cc1ccccc1)C(=O)N1CCC[C@H]1C(=O)OC` (X1-PG[NMeL]A[dNMeF]P-OMe), the Activity in experiment [1] worked out at 77%; in experiment [3] it was 86%; with MDA-MB-231 [9], 60%; in [10], 91%; in the experiment on MDA-MB-231 [12] it was 10%. Besides, the inhibition result on Kallikrein-7 [2], at Kallikrein-7 [4], at Kallikrein-7 [7] and on Kallikrein-7 [8] was “Active” throughout. In the experiment on MDA-MB-468, the outcome was Active. In addition, the values for the IC50 (at Oxytocin receptor; at Caspase-14; in experiment [13]) were 6.78 µM, 10.1 µM and 3.12 µM, respectively. Further, the inhibition entry in experiment [5] was “Dose-dependent effect”; in experiment [11], 10%. In experiment [6], the EC50 is 3.97 µM.
